Most compounds without a hit are left out; they make up all but 1.9% or so of the library.
TbMetRS inhib: blocks T. brucei methionyl-tRNA synthetase activity. purified T. brucei MetRS, ATP depletion, Kinase-Glo luminescence. inhibition, % at 11.9 µM. 0.4% of 360,000 active. AID 624268;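 active = inhibition above a per-plate cutoff of the control wells' mean inhibition plus 3 SD, cut at about 5.5% in these data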;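 also: 0% = DMSO wells median and 100% = median of wells with control inhibitor compound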
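Test system – parasite MetRS enzyme · Reagent – substrates ATP, L-methionine and bulk Escherichia coli tRNA · Doses – 11.9 µM compound single dose, 0.9% DMSO · Times – 15 min enzyme-compound preincubation, 2 h reaction, 10 min detection, 25 °C · Signal – Kinase-Glo luminescence, ATP depletion format · Controls – DMSO-only wells as low control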
PLCb3 inh: inhibitors of human phospholipase C beta3 | Purified PLC-beta3, fluorogenic substrate, fluorescence | 0.18% of 370,000 active | Q01970 | inhibition, % at 12.2 µM; in the data active = inhibition above about 11%;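 also: 0% = median of compound wells on plate and 100% = full blocker control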
sPLA2-III inh: Blocks human group III sPLA2 activity. Q9NZ20. QFRET BODIPY PC-A2 liposome hydrolysis, fluorescence. inhibition, % at 12.2 µM. 0.56% of 370,000 active. AID 743126;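 active = inhibition above mean plus 3 SD of compounds lying within the high and low control bounds, cut at about 19% in these data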;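 also: 0% = median of test compound wells and 100% = no enzyme DMSO wells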
Target sequence (Q9NZ20 whole entry, looked up): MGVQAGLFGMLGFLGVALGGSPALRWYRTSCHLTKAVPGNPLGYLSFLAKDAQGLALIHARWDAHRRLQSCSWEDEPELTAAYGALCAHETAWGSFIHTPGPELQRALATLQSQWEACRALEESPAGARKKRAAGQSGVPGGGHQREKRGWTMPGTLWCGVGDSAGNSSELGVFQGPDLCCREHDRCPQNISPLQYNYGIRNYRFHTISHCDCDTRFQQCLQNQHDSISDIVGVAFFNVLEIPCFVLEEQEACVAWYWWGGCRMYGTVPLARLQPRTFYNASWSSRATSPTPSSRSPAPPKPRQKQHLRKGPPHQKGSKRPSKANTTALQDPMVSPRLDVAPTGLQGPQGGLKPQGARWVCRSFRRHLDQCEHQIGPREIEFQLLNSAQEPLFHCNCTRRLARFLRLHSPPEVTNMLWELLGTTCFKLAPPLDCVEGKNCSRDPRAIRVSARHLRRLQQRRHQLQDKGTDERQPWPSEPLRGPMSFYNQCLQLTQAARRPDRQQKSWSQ
PLC-gamma1 inh: inhibitors of human phospholipase C gamma1; purified PLC-gamma1, fluorogenic substrate, fluorescence; inhibition, % at 12.2 µM; 0.84% of 370,000 active; AID 720700; in the data active = inhibition above about 9.5%
DAGLB inhibitor: blocks human DAGLB lipase activity; HEK293T DAGLB membrane lysate, EnzChek fluorogenic substrate; Q8NCG7; inhibition, % at 5.17 µM; 0.059% of 340,000 active; in the data active = inhibition above about 34%;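 also: 0% = enzyme with vehicle and 100% = wells lacking enzyme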
sPLA2 confirm: human GIII-sPLA2 inhibition, confirmation; AID 743280; recombinant hGIII-sPLA2, BODIPY PC-A2 QFRET fluorescence; shares compounds with sPLA2-III inh; inhibition, % at 12.2 µM; 34% of 2,000 active;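 active = mean inhibition across triplicates above the hit cutoff set in the earlier primary screen, cut at about 19% in these data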;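 also: 0% = enzyme with DMSO and 100% = DMSO wells lacking enzyme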
BODIPY interf: optically interferes with 535nm fluorescence in sPLA2 counter-screen; 8.5% of 2,000 active; BODIPY FL product fluorescence interference, QFRET; shares compounds with sPLA2-III inh; inhibition, % at 12.2 µM;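 active = average inhibition above the solvent-only control mean plus 3 SD, cut at about 6% in these data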;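 also: 0% = DMSO with substrate plus product and 100% = DMSO with substrate alone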
* = called active by the depositor.

What do the screens show for `COc1cccc(-n2sc3c(c2=S)-c2cc(OC)ccc2NC3(C)C)c1`?
TbMetRS inhib: 0; PLCb3 inh: 8; sPLA2-III inh: 27*; PLC-gamma1 inh: 3; DAGLB inhibitor: -3; sPLA2 confirm: 17; BODIPY interf: 0

What do the screens show for `Cc1ccc(NC(=O)OC2CC3CC2[C@H]2CCCCN2[C@H]3C)cc1` (stereo not given in full)?
PLCb3 inh: 4; sPLA2-III inh: 7; PLC-gamma1 inh: -4

What do the screens show for `Cc1ccccc1N1CCN(S(=O)(=O)c2ccc3c(c2)n(C)c(=O)c(=O)n3C)CC1`?
PLCb3 inh: 1; sPLA2-III inh: 0; PLC-gamma1 inh: 1

Results for CC(=O)Nc1ccccc1NC(=O)c1cccc2ccccc12 ?
TbMetRS inhib: 0; PLCb3 inh: 8; sPLA2-III inh: 22*; PLC-gamma1 inh: 4; DAGLB inhibitor: 0; sPLA2 confirm: -1; BODIPY interf: -3

Results for O=C(CCc1nnc(CCc2c[nH]c3ccccc23)o1)NC1CCC1 ?
TbMetRS inhib: 0; PLCb3 inh: -6; sPLA2-III inh: -11; PLC-gamma1 inh: 0; DAGLB inhibitor: -1

How did CCCCC(=O)Nc1c2c(nn1-c1cccc(C)c1C)CS(=O)(=O)C2 do in these assays?
TbMetRS inhib: 0; PLCb3 inh: -8; sPLA2-III inh: 20*; PLC-gamma1 inh: 8; DAGLB inhibitor: 2; sPLA2 confirm: 1; BODIPY interf: 1

How did Cc1ccc(S(=O)(=O)NNC(=O)c2sc(=S)n(C)c2C)cc1 do in these assays?
TbMetRS inhib: 0; PLCb3 inh: 0; sPLA2-III inh: 23*; PLC-gamma1 inh: 8; DAGLB inhibitor: 2; sPLA2 confirm: 6; BODIPY interf: -2

Results for COC(=O)CN1C(=S)N(Cc2ccccc2)C(=O)C1CC(=O)Nc1ccc(OC)cc1 (stereo not given) ?
TbMetRS inhib: 1; PLCb3 inh: -3; sPLA2-III inh: -5; PLC-gamma1 inh: 1; DAGLB inhibitor: -3

Results for CCOc1ccc(NC(=O)NNC(=O)c2ccc3ccccc3c2O)cc1 ?
TbMetRS inhib: 0; PLCb3 inh: -86; sPLA2-III inh: 21*; PLC-gamma1 inh: -48; DAGLB inhibitor: 2; sPLA2 confirm: 24*; BODIPY interf: 1

How did O=C(O)c1ccc(/C=N\Nc2ccc(S(=O)(=O)N3CCOCC3)cc2[N+](=O)[O-])cc1 do in these assays?
TbMetRS inhib: 1; PLCb3 inh: -5; sPLA2-III inh: 14; PLC-gamma1 inh: 6; DAGLB inhibitor: 2

What do the screens show for `COc1ccc(C[C@H]2CN3C(=NC[C@H]3Cc3ccccc3)N2CCNC(=O)c2ccc(C)c(Br)c2)cc1`?
TbMetRS inhib: 0; DAGLB inhibitor: 4

Results for Nc1nc2c(ncn2[C@@H]2O[C@H](C(=O)N[C@@H](Cc3ccccc3)C(=O)NCc3ccc4c(c3)OCO4)[C@@H](O)[C@H]2O)c(=O)[nH]1 ?
PLCb3 inh: 5; sPLA2-III inh: -3; PLC-gamma1 inh: 4

How did O=C(CN(Cc1ccccc1)S(=O)(=O)c1ccc(S(=O)(=O)N2CCOCC2)cc1)Nc1ccccc1 do in these assays?
TbMetRS inhib: 1; PLCb3 inh: -1; sPLA2-III inh: 10; PLC-gamma1 inh: -1; DAGLB inhibitor: 2

Results for O=c1c2[nH]c3ccccc3c2ncn1CCN1CCCCC1 ?
TbMetRS inhib: -1; PLCb3 inh: -4; sPLA2-III inh: 1; PLC-gamma1 inh: -6; DAGLB inhibitor: -2

Results for Cc1ccc(-c2csc(C(C)(O)c3cccc(F)c3)n2)cc1C (stereo not given) ?
TbMetRS inhib: 0; PLCb3 inh: -2; sPLA2-III inh: -12; PLC-gamma1 inh: -1

Results for CCCCc1nnn2c1C1c3cc(Br)ccc3CCN1C(=O)C2 (stereo not given) ?
PLCb3 inh: 2; sPLA2-III inh: -17; PLC-gamma1 inh: 2

What do the screens show for `COc1cccc(C2NC(=S)NC(C)=C2C(C)=O)c1` (stereo not given)?
PLCb3 inh: 2; sPLA2-III inh: 6; PLC-gamma1 inh: 1

What do the screens show for `Cc1onc(-c2c(Cl)cccc2Cl)c1NC(=O)NN(C)C`?
TbMetRS inhib: -1; PLCb3 inh: -8; sPLA2-III inh: 9; PLC-gamma1 inh: 0; DAGLB inhibitor: -4

How did CSc1ccc(CNc2ccc(C)cc2)cc1 do in these assays?
TbMetRS inhib: 0; PLCb3 inh: 6; sPLA2-III inh: 22*; PLC-gamma1 inh: 3; DAGLB inhibitor: -8; sPLA2 confirm: 16; BODIPY interf: 4

What do the screens show for `COC(=O)C1=C(C)N(Cc2cccc(C(F)(F)F)c2)C(=NCc2cc(OC)c(OC)c(OC)c2)NC1c1cccc(C(F)(F)F)c1` (stereo not given)?
PLCb3 inh: -4; sPLA2-III inh: -17; PLC-gamma1 inh: -2

Results for CC(=O)OCC(=O)N1CCN(C(=O)C(=O)c2cccc(C(F)(F)F)c2)CC1 ?
PLCb3 inh: -2; sPLA2-III inh: 22*; PLC-gamma1 inh: 0; sPLA2 confirm: 4; BODIPY interf: -3

Results for CCOc1ccc(C=NNc2ccc(S(=O)(=O)Nc3ccccc3C(=O)O)cc2[N+](=O)[O-])cc1OC ?
TbMetRS inhib: 0; DAGLB inhibitor: 14

How did COc1ccccc1/C=C/C=N/NC(=O)c1ccccn1 do in these assays?
TbMetRS inhib: -1; PLCb3 inh: -131; sPLA2-III inh: 20*; PLC-gamma1 inh: -85; DAGLB inhibitor: 0; sPLA2 confirm: 6; BODIPY interf: -8

What do the screens show for `COc1ccc(NC(=S)Nc2ccc3nccnc3c2)cc1`?
TbMetRS inhib: 0; PLCb3 inh: inactive; sPLA2-III inh: 23*; PLC-gamma1 inh: -445; DAGLB inhibitor: 3; sPLA2 confirm: 5; BODIPY interf: -3

Results for NC(=O)C1CC(=O)N(c2ccc(OCc3ccc(Cl)c(Cl)c3)cc2)C1 (stereo not given) ?
TbMetRS inhib: 0; PLCb3 inh: -23; sPLA2-III inh: 21*; PLC-gamma1 inh: -21; DAGLB inhibitor: 10; sPLA2 confirm: 10; BODIPY interf: -13

Results for CSc1cccc(NC(=S)N2CCC(N(C)C3CCCC3)CC2)c1 ?
TbMetRS inhib: 0; PLCb3 inh: -7; sPLA2-III inh: 19*; PLC-gamma1 inh: -2; DAGLB inhibitor: -3; sPLA2 confirm: 11; BODIPY interf: -17

Results for CCN(CC)c1ccc(-c2nc3cnccn3c2NC2CCCC2)cc1 ?
TbMetRS inhib: -1; PLCb3 inh: inactive; sPLA2-III inh: 21*; PLC-gamma1 inh: inactive; DAGLB inhibitor: 2; sPLA2 confirm: 27*; BODIPY interf: -12

Screening results as filed in PubChem BioAssay.
